Results taken from PMC2909360 (Molecular microbiology, 2010).

Key:
[1] = target: purified bovine cathepsin B (Bos taurus, UniProt P07688); assay: Inhibition of cathepsin B, fluorogenic substrate assay; assay type: biochemical
In short: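 Pre-incubated 10 min at room temperature with increasing inhibitor concentrations, then Z-Leu-Arg-AMC added (0.25 mM final) at 30°C. Linear hydrolysis rate read for 20 min (ex 365/em 450 nm). Triplicates, mean ± SEM. IC50 from activity loss.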

calpain = assay: Inhibition of calpain; assay type: biochemical; conditions: data not shown

CC(C)C[C@H](NC(=O)N1CCOCC1)C(=O)N[C@H](/C=C/S(=O)(=O)c1ccccc1)CCc1ccccc1 [LHVS, Morpholinurea-leucine-homophenylalanine-vinylsulfone-phenyl, reference compound]
inhibition of cathepsin B (in words) [1]: targets also cathepsin B
inhibition of calpain (in words) (calpain): targets
